In article PMC6045486 (ACS Omega, 2018):

Columns and labels:
Chemical stability [1] = assay type: physicochemical; details: 10 μM, phosphate buffer pH 7.4, 1% DMSO, 37 °C, within 1 h
Chemical stability [2] = assay type: physicochemical; details: 10 μM, cell culture medium with 10% FBS, 1% DMSO, 37 °C, in 2.5 h
MCF7 cells [3] = assay: MTT cytotoxicity assay, MCF7; assay type: cell-based, human; details: read-out: IC50 (half maximal concentration to inhibit proliferation by 50%), 48 h
Outline: (§1)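 Cells kept in DMEM with 10% FBS and penicillin/streptomycin at 37 °C in 5% CO2. About 2 × 10^3 cells per well, 12 h attachment, then test compound at 5–100 μM (from DMSO stock; 0.1% DMSO final) for 48 h. MTT absorbance read at 570 nm, with % cytotoxicity relative to the 0.1% DMSO control. Mean ± SEM, n = 3.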

A549 cells = assay: MTT cytotoxicity assay, A549; assay type: cell-based, human; details: read-out: IC50 (half maximal concentration to inhibit proliferation by 50%), 48 h
Outline: as §1

CHO cells [4] = assay: MTT cytotoxicity assay, CHO; assay type: cell-based, Chinese Hamster; details: read-out: IC50 (half maximal concentration to inhibit proliferation by 50%), 48 h
Outline: as §1

splenic lymphocytes = assay: MTT cytotoxicity assay, splenic lymphocytes; assay type: cell-based, BALB/c mice; details: read-out: IC50 (half maximal concentration to inhibit proliferation by 50%), 48 h
Outline: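 Splenic lymphocytes freshly isolated from BALB/c mice and kept in RPMI-1640 with FBS and antibiotics at 37 °C in 5% CO2. About 2 × 10^3 cells per well, 12 h, then test compound at 5–100 μM (0.1% DMSO final) for 48 h. MTT absorbance read at 570 nm, with % cytotoxicity relative to the DMSO control. Mean ± SEM, n = 3.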

MCF7 cells [5] = assay: Intracellular redox state: ratio of GSH and GSSG in MCF7 cells; assay type: cell-based, human; details: MCF7, 25 μM, 48 h
Outline: (§2)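 MCF7 cells were grown in DMEM with 10% FBS at 37 °C and 5% CO2, then exposed to 25 μM test compound (0.1% DMSO) for 48 h. Lysates were made in CelLytic M with protease inhibitor cocktail. About 100 μg protein was used for GSH, GSSG, GPx, GST and GR determinations, with protein measured by Bradford. Mean ± SEM, n = 3, versus DMSO control.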

[6] = tested on: glutathione peroxidase (GPx); assay: GPx activity level in MCF7 cells; assay type: cell-based, human; details: MCF7, 25 μM, 48 h
Outline: as §2

[7] = tested on: glutathione S-transferase (GST); assay: GST activity level in MCF7 cells; assay type: cell-based, human; details: MCF7, 25 μM, 48 h
Outline: as §2

[8] = tested on: γ-glutamyl-cysteine ligase (γ-GCL); assay: mRNA expression of γ-GCL by RT-PCR in MCF7 cells; assay type: cell-based, human; details: MCF7, 25 μM, 48 h
Outline: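 MCF7 cells were exposed to 25 μM test compound for 48 h. Total RNA was extracted with TRI reagent, and about 2 μg was reverse-transcribed. SYBR Green real-time PCR used γ-GCL-specific primers. CT values were normalised to β-actin and expression expressed relative to control. Mean ± SEM, n = 3.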

[9] = target: T1, thioredoxin reductase (TrxR) (Homo sapiens, UniProt Q16881); assay: TrxR activity level in MCF7 cells; assay type: cell-based; details: MCF7, 25 μM, 48 h
T1 sequence (Q16881 151-649 limits assumed): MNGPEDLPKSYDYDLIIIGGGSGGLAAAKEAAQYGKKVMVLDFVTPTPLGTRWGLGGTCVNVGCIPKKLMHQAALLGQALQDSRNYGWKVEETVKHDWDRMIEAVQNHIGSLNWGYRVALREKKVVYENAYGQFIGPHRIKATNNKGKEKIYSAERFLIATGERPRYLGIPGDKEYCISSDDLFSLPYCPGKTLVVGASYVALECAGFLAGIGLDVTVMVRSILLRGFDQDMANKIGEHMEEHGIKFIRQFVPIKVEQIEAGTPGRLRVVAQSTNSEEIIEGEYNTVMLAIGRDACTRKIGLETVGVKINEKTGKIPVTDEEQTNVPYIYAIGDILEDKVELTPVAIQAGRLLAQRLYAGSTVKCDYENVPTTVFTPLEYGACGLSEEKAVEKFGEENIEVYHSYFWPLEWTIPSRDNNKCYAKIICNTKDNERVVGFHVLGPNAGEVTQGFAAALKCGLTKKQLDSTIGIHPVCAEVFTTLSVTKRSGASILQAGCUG
Outline: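 MCF7 lysates were prepared in CelLytic M with protease inhibitors after 48 h exposure to 25 μM test compound (0.1% DMSO). Thioredoxin reductase activity in about 100 μg protein was measured with a commercial kit; protein was measured by Bradford. Mean ± SEM, n = 3, versus DMSO control.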

rat liver TrxR = target: T2, rat liver TrxR (Rattus norvegicus, UniProt O89049); assay: TrxR inhibition assay in cell-free system; assay type: biochemical; details: for inhibition of TrxR: cell-free, rat liver TrxR
T2 sequence (O89049 1-499): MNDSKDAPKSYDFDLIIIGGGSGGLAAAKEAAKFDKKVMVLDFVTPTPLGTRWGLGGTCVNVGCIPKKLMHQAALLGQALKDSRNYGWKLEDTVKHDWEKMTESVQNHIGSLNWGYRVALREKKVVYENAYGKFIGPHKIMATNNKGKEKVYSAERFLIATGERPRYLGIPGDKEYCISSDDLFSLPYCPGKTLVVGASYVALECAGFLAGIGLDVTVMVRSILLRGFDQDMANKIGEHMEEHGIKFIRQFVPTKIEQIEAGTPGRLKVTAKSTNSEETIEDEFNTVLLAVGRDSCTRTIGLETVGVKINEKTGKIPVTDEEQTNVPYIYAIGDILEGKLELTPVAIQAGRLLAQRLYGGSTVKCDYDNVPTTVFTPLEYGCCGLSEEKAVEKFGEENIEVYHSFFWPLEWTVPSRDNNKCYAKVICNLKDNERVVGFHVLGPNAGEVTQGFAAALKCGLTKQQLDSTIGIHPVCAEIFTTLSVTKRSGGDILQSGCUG
Outline: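 Rat liver TrxR (50 nM) was preincubated at 37 °C for 30 min with 100 μM NADPH and test compound (5–100 μM) in 50 mM Tris–HCl, 1 mM EDTA, pH 7.4 (4% DMSO final). DTNB was then added and TNB formation followed at A412 for 5 min, against a no-enzyme blank and a compound blank. Activity is given as % of control. For reversibility, NADPH was varied 10–100 μM with compound fixed at 50 μM (Lineweaver–Burk).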

cells = assay: Toxicity in cells; assay type: cell-based; details: up to a concentration of 10 μM
Outline: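 Cells were seeded at about 2 × 10³ per well and allowed to attach for 12 h. Lines were CHO, A549 and MCF7 in DMEM with 10% FBS, or fresh BALB/c mouse splenic lymphocytes in RPMI-1640. Cells were then exposed to test compound (5–100 μM, 0.1% DMSO) for 48 h. MTT was read at 570 nm, with % cytotoxicity taken versus control. Mean ± SEM, n = 3.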

CHO cells [10] = assay: Radiation-induced micronuclei assay and NDI in CHO cells; assay type: cell-based, Chinese Hamster; details: 4 Gy; for reduction in radiation-induced micronuclei formation: pretreatment 2 h, 18 h postirradiation
Outline: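 CHO cells were pretreated with test compound (2.5–10 μM; 10 μM for NDI) for 2 h, washed with PBS and placed in serum-free medium. They were given 4 Gy ⁶⁰Co γ-rays at 1 Gy/min, then returned to 10% FBS. Cytochalasin B (4 μg/mL) was present for 18 h, and cells were stained with acridine orange. Micronuclei were scored in 500 binucleated cells. NDI was calculated from counts of mono- to tetranucleated cells among ≥500 viable cells.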

CHO cells [11] = assay: Single-cell alkaline gel electrophoresis; assay type: cell-based, Chinese Hamster; details: 10 μM for 2 h, 4 Gy, 0 to 60 min
Outline: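 CHO cells pretreated with 10 μM test compound for 2 h were washed, then irradiated at 4 Gy (⁶⁰Co, 1 Gy/min) in serum-free medium, with 10% FBS re-added afterwards. At 0, 30 and 60 min, about 15 000 cells in 0.8% low-melting agarose were lysed, electrophoresed under alkaline conditions and stained with SYBR Green II. Tail length and olive tail moment were measured in about 50 cells per slide. Mean ± SEM, n = 3.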

CHO cells [12] = assay: Radiation-induced intracellular ROS level; assay type: cell-based, Chinese Hamster; details: 10 μM for 2 h, 2 Gy, 30 min postirradiation
Outline: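 CHO cells were pretreated with 10 μM test compound for 2 h and then γ-irradiated. At 30 min postirradiation, 1 × 10⁴ cells were loaded with DCFDA (5 μM) for 30 min at 37 °C. DCF fluorescence was read on a plate reader (excitation 488 nm, emission 530 nm).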

degraded in phosphate buffer (Chemical stability [1]): 65%
degraded in culture medium (10% FBS) (Chemical stability [2]): ~30%
percent inhibition in TrxR activity [9]: 58%
nature of TrxR inhibition (rat liver TrxR; NADPH competition experiment, Lineweaver–Burk): reversible inhibition
inhibition of TrxR (rat liver TrxR; 100 μM): 85–95%
inhibition of TrxR (rat liver TrxR; up to a concentration of 50 μM): 15–25%
Vmax (rat liver TrxR; compound 50 μM, NADPH 10–100 μM, unaffected versus control reaction): 1 nmol/min
Substance: Hispolon [HS]
IC50 (MCF7 cells [3]): 42 µM
IC50 (A549 cells): 68 µM
IC50 (CHO cells [4]): > 100 µM
IC50 (splenic lymphocytes): > 100 µM
increase in GSH/GSSG (MCF7 cells [5]): did not cause any significant change
inhibition of GPx activity [6]: did not cause any significant change
inhibition of GST activity [7]: did not cause any significant change
mRNA expression of γ-GCL compared to control cells [8]: marginal increase
toxicity in cells (cells): < 10%
Nuclear division index (NDI) compared to radiation control (CHO cells [10]; 10 μM for 2 h): did not affect this much
reduction in radiation-induced micronuclei formation (CHO cells [10]; 7.5 μM): 20%
reduction in radiation-induced micronuclei formation (CHO cells [10]; 10 μM): 22%
reduction in radiation-induced micronuclei formation (CHO cells [10]; up to 5 μM): did not affect
DNA damage parameters (TL, OTM) compared to radiation control (CHO cells [11]): significant decrease
reduction in the ROS level compared to radiation control (CHO cells [12]): 40%
